Experimental data taken from PubChem BioAssay AID2298 (NMMLSC, 2010).

Target: Regulator of G-protein signaling 16 (Homo sapiens) (UniProt O15492)
Test: small molecules altering RGS16 interaction with Galphao – biochemical, multiplexed bead flow cytometry, SAR compounds, SAR follow-up (AID 2298)
Conditions: bead-based flow cytometry, AF488-Galphao binding to RGS16; for Ki: measured here: Ki derived from EC50, inhibitors
Outline: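 Test system: biotinylated RGS16 on colour-coded streptavidin beads, multiplexed with other RGS beads. Reagent: AF488-Galphao (AlF4-activated), 7 nM final. Compound: Nine-point threefold dilution series of compound. Timing: 30–90 min binding at room temperature. Measured by: flow cytometry, median FL1 fluorescence per bead set. Benchmarks: DMSO wells as full binding, RGS-free beads as background.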

Sequence of Regulator of G-protein signaling 16 (Homo sapiens) (O15492 whole entry, looked up): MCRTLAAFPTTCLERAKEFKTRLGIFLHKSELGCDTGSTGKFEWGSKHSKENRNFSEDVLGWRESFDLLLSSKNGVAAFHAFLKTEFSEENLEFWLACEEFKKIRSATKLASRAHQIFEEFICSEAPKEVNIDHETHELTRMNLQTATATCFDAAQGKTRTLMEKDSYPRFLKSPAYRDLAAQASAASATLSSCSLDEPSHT

SMILES	Ki [nM]	EC50 [nM]
O=C(Cc1csc(N2CCOCC2)n1)N/N=C/c1ccc(O)c(O)c1O	670	–
CN=c1scc(C)n1/N=C/c1ccc(O)c(O)c1O	410	–
Cc1[nH]n(-c2ccccc2)c(=S)c1C=Nc1cccc([N+](=O)[O-])c1	40	–
O=C(COc1ccccc1C(=O)N/N=C/c1ccc(O)c(O)c1)N/N=C/c1ccc(O)c(O)c1	90	–
CCN(CC)S(=O)(=O)c1cccc(-c2n[nH]c(=S)n2/N=C/c2ccc(C(=O)OC)cc2)c1	760	–
CCOC(=O)c1sc(NC(=O)CSc2nnc(Cc3ccccc3)o2)c(C#N)c1C	580	–
CCN(CC)S(=O)(=O)c1cccc(C(=O)N/N=C/c2ccc(O)c(O)c2O)c1	480	–
CCN=c1scc(C)n1/N=C/c1ccc(O)c(O)c1O	850	–
CCC(=O)NC(c1ccc(C)cc1)c1cc([N+](=O)[O-])c2cccnc2c1O (centres undefined)	4240	–
Cc1cccc(N2CCN(C(=O)COc3nsc4nc(C)cc(C)c34)CC2C)c1 (centres undefined)	1160	–
COC(=O)CCC(=O)Nc1sc(C)c(C)c1C(N)=O	1140	–
O=C(NCCCN1CCOCC1)c1sc2cc([N+](=O)[O-])ccc2c1Cl	270	–
Cc1cccc(N2CCN(C(=O)Cn3sc4nc(C)cc(C)c4c3=O)CC2C)c1 (centres undefined)	90	–
CC(NC(=O)c1sc2cc([N+](=O)[O-])ccc2c1Cl)C(C)(C)C (centres undefined)	170	–
O=c1c2ccccc2sn1-c1ccc(S(=O)(=O)N2CCCC2)cc1	20	–
CC(=O)OCCCNc1cc(Sc2nc3ccccc3s2)c2nonc2c1[N+](=O)[O-]	220	–
NS(=O)(=O)c1ccc(N/N=C/c2ccc(O)c(O)c2O)c([N+](=O)[O-])c1	20	29
COc1ccc(C2=CC(=O)C=CC2=O)cc1	120	–
Cc1cc(Cl)ccc1N=c1ssnc1Cl	40	–
CC1(C)OC(=O)C(=Cc2ccc(-c3ccc(S(N)(=O)=O)cc3)o2)C(=O)O1	2840	–
CN1CCN(C2=C(Cl)C(=O)C(c3cnc(N4CCCCC4)s3)=C(Cl)C2=O)CC1	20	–
O=C1C(Cl)=C(N2CCCCC2)C(=O)C(Cl)=C1c1cnc(N2CCCCC2)s1	100	–
Cc1[nH]n(-c2ccccc2)c(=S)c1C=NCCCN=Cc1c(C)[nH]n(-c2ccccc2)c1=S	330	–
